These results are taken from ChEMBL document CHEMBL5104216, “Fragment-Sized Thiazoles in Fragment-Based Drug Discovery Campaigns: Friend or Foe?” (ACS Med Chem Lett, 2022).

The subject of series [1] is Mycobacterium tuberculosis. As to the kind of experiment: Inhibition of Mycobacterium tuberculosis MetAP1a assessed as residual activity at 625 uM using L-methionine 7-amido-4-methylcoumarin as fluorogenic substrate and measured by fluorescence based assay. The procedure, abridged:
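Kinetic fluorescence assay in which the enzyme hydrolyses L-methionine 7-amido-4-methylcoumarin to fluorescent 7-amino-4-methylcoumarin. Compounds were tested at 500–625 μM, and activity was called at <50% residual activity. Spectral interference was checked by measuring absorbance at the excitation and emission wavelengths and compound autofluorescence.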

Series [2] deals with D-alanine--D-alanine ligase B (Escherichia coli K-12) (UniProt P07862). Briefly: Inhibition of recombinant Escherichia coli DdlB assessed as residual activity at 500 uM using D-alanine as substrate incubated for 20 mins and measured by malachite green based colorimetric assay relative to control. The procedure, abridged: (§1)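 Screened at 500–625 μM with malachite green colorimetric read-out. Activity threshold was <50% residual activity.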

Series [3] concerns the target Replicase polyprotein 1ab (Severe acute respiratory syndrome coronavirus 2) (UniProt P0DTD1). Briefly: Inhibition of recombinant SARS-CoV-2 3CLpro expressed in Escherichia coli NiCo21(DE3) assessed as residual activity at 500 uM using DABCYL-KTSAVLQSGFRKME-EDANS as substrate preincubated for 30 mins in presence of 1mM DTT followed by substrate addition and measured by FRET assay relative to control. The procedure, abridged:
(§2)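 Kinetic fluorescence read-out of cleavage of a FRET substrate carrying a DABCYL–EDANS pair. Compounds were tested at 500–625 μM, and <50% residual activity was taken as the activity threshold. To exclude false positives, absorbance at the excitation and emission wavelengths and autofluorescence of the compounds were measured.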

Series [4] concerns the target UDP-N-acetylglucosamine 1-carboxyvinyltransferase (Escherichia coli K-12) (UniProt P0A749). As to the kind of experiment: Inhibition of recombinant Escherichia coli MurA assessed as residual activity at 500 uM using UDP-N-acetylglucosamine as substrate preincubated for 30 mins in presence of 1 mM DTT followed by substrate addition and measured by malachite green based colorimetric assay relative to control.

For series [5] the target is unchanged. Briefly: Inhibition of recombinant Escherichia coli MurA assessed as residual activity at 500 uM using UDP-N-acetylglucosamine as substrate and measured by malachite green based colorimetric assay relative to control. The method in brief: as §1
The nature of series [6]: Aqueous stability of the compound at pH 7.4 measured after 60 mins by spectrophotometric analysis. The format is physicochemical. As to conditions: buffer, pH 7.4, 1 h. The procedure, abridged:
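Followed by spectrophotometry as changes in the compound absorption spectrum over time in 50 mM Tris-HCl pH 7.4, 0.5 mM EDTA, read after 60 min in 96-well microplate format. Compounds with low absorbance were not evaluated.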

Series [7] in a line: Redox activity of compound assessed as redox index at 100 uM in presence of 1 mM DTT measured by HRP-PR assay. The class given is physicochemical. The method in brief: (§3)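 H2O2 from redox cycling, with or without DTT, detected with horseradish peroxidase-phenol red (HRP-PR).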
Series [8] can be described thus: Redox activity of compound assessed as redox index at 10 uM measured by resazurin assay. The format is physicochemical. The method in brief:
(§4)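 Free radicals formed by redox cycling with DTT detected with resazurin by fluorimetric read-out. Spectral interference checked.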
On the technique in general: The colour change of resazurin is a common sign of viable cells or microbes.

Series [9] addresses Replicase polyprotein 1ab (Severe acute respiratory syndrome coronavirus 2) (UniProt P0DTD1). Briefly: Inhibition of recombinant SARS-CoV-2 3CLpro expressed in Escherichia coli NiCo21(DE3) assessed as residual activity at 500 uM using DABCYL-KTSAVLQSGFRKME-EDANS as substrate preincubated for 30 mins followed by substrate addition and measured by FRET assay relative to control. The procedure, abridged: as §2

Series [10] can be described thus: Redox activity of compound assessed as redox index at 100 uM measured by H2DCFDA assay. The class given is physicochemical. The method in brief:
(§5)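 Reactive oxygen species, with or without the reducing agent TCEP, detected with the fluorescent probe H2DCFDA. Compound spectral interference (autofluorescence) checked under the assay conditions.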

A short description of series [11]: Redox activity of compound assessed as redox index at 100 uM in presence of 100 uM TCEP measured by H2DCFDA assay. The class given is physicochemical. The method in brief:
as §5

For series [12], the target named is UDP-N-acetylglucosamine 1-carboxyvinyltransferase (Escherichia coli K-12) (UniProt P0A749). Briefly: Inhibition of recombinant Escherichia coli MurA assessed as residual activity at 500 uM using UDP-N-acetylglucosamine as substrate preincubated for 30 mins followed by substrate addition and measured by malachite green based colorimetric assay relative to control. The procedure, abridged: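 E. coli MurA at 500–625 μM with 30 min preincubation before substrate addition. Malachite green colorimetric read-out. Activity threshold was <50% residual activity.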

Series [13] is described as follows: Redox activity of compound assessed as redox index at 100 uM measured by HRP-PR assay. The format is physicochemical. The method in brief: as §3
Series [14] in a line: Redox activity of compound assessed as redox index at 1 uM measured by resazurin assay. The class given is physicochemical. The method in brief: as §4

Sequence of UDP-N-acetylglucosamine 1-carboxyvinyltransferase (Escherichia coli K-12) (P0A749 whole entry): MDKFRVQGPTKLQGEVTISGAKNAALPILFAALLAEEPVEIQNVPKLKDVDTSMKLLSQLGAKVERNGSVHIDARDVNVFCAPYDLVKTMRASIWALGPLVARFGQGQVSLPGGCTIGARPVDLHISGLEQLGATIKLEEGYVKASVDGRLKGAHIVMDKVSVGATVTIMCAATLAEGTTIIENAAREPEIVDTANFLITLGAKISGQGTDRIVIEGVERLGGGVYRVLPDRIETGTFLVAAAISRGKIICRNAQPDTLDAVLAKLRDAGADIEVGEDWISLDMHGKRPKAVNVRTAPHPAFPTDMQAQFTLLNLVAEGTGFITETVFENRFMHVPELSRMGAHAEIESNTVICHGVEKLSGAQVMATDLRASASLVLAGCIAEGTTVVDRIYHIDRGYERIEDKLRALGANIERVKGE

With `Cc1nc(-c2ccc(C(=O)O)cc2)cs1`, the Activity in [1] was 136%; in [2] it was 94%; in series [3], 81.2%; in series [4], 101%; in [5] it was 102%; in series [9], 149%. Further, the Activity in series [12] was 113%. Besides, the Stability entry in series [6] is on record as “Stable”. In addition, the Activity_index in series [7] stood at 1; in [8], 1.1; in series [10], 0.9; in series [11], 0.9; in series [13], 1; in series [14], 0.9.

With `Nc1nnc(C2CC2)s1`, the Activity in [1] was found to be 92.5%; in [2], 96%; in series [3], 79.3%; in series [4] it was 99.8%; in [5] it was 3.5%; in series [9], 34.2%. In addition, the Activity in series [12] came out at 2.2%. The Stability result in series [6] is given as “Stable”. For the same molecule, the Activity_index is 1.1 in series [7]; 0.9 in [8]; 1.2 in series [10]; 1.2 in series [11]; 1.1 in series [13]; 0.9 in series [14].

For the molecule `Cc1nnc(N)s1`, the Activity stood at 114% in series [1]; 98% in series [2]; 81.9% in series [3]; 99.4% in series [4]; 92.9% in [5]; 121% in series [9]. The Activity in series [12] was 89.5%. Moreover, in series [6], the Stability result is given as “Stable”. Moreover, the Activity_index stood at 1 in [7]; 0.9 in [8]; 1 in [10]; 1 in series [11]; 1 in series [13]; 0.9 in series [14].

As for `COC(=O)c1csc(Br)n1`, the Activity was found to be 88.2% in series [1]; 95% in series [2]; 68.6% in [3]; 104% in [4]; 106% in [5]; 73.7% in series [9]. Besides, the Activity in series [12] turned out to be 117%. For the same molecule, in series [6], the Stability result is reported as “Stable”. The Activity_index is on record as 1 in [7]; 0.8 in series [8]; 0.8 in series [10]; 0.9 in series [11]; 1 in series [13]; 1.4 in series [14].

Take `Nc1nc(-c2ccncc2)cs1`: the Activity in series [1] amounted to 110%; in series [2], 96%; in [3], 77.8%; in [4] it was 103%; in series [5], 86.7%; in series [9], 91.9%. Further, in series [12], the Activity was 56.7%. The Stability result in series [6] is recorded as “Stable”. Further, the Activity_index in [7] is given as 1; in series [8], 1; in [10], 1.1; in series [11], 1.2; in series [13], 0.8; in series [14] it was 1.

With `CCOC(=O)c1csc(Br)n1`, the Activity in series [1] is 90.8%; in series [2] it was 97%; in series [3] it was 80.7%; in series [4] it was 100%; in series [5], 89.8%; in series [9], 71.7%. The Activity in series [12] was found to be 84%. For the same molecule, the Stability entry in series [6] is reported as “Stable”. Further, the Activity_index turned out to be 1 in [7]; 1 in [8]; 1 in series [10]; 0.9 in [11]; 1 in series [13]; 0.9 in series [14].

Turning to `Cc1nc(Br)sc1C(=O)O`, the Activity in series [1] came out at 43.4%; in [2], 94%; in series [3] it was 92.9%; in series [4], 102%; in series [5], 72.4%; in series [9], 100%. Moreover, the Activity in series [12] turned out to be 18.5%. In addition, the Stability entry in series [6] is listed as “Stable”. Besides, the Activity_index in series [7] came to 1; in series [8], 0.9; in series [10], 1.2; in series [11], 1.1; in series [13], 1; in series [14] it was 0.9.

For the molecule `COC(=O)C(=O)Nc1ncc(Br)s1`, the Activity in series [1] came to 156%; in series [2], 94%; in series [3], 66.2%; in series [4] it was 112%; in series [5], 81.7%; in series [9], 89.5%. Further, in series [12], the Activity came out at 37.2%. Further, in series [6], the Stability entry was “Unstable”. In addition, the Activity_index in series [7] was determined as 1; in [8], 1.1; in [10], 0.8; in series [11], 0.8; in series [13], 1; in series [14], 0.9.

Take `O=C(O)c1csc(Br)n1`: the Activity in series [1] was found to be 81.7%; in series [2], 92%; in series [3] it was 73.7%; in series [4] it was 101%; in [5], 102%; in series [9], 73.6%. In addition, the Activity in series [12] was determined as 96%. The Stability result in [6] is recorded as “Stable”. For the same molecule, the Activity_index in [7] is 1; in series [8], 0.9; in series [10], 1; in series [11] it was 1; in series [13], 1; in series [14], 0.9.

`O=C(O)c1csc(-c2ccncc2)n1`: the Activity in series [1] is 93.4%; in [2] it was 96%; in series [3], 94.4%; in [4] it was 106%; in series [5], 103%; in series [9], 98%. Further, the Activity in [12] amounted to 90.4%. Besides, the Stability result in series [6] was “Stable”. The Activity_index in [7] stood at 1; in [8], 1; in series [10], 1; in series [11] it was 1.1; in [13], 1; in [14] it was 1.

With `Cc1nc(C(=O)O)cs1`, the Activity in [1] stood at 73.9%; in [2], 92%; in series [3], 78.7%; in series [4], 105%; in [5], 7.2%; in series [9] it was 3.4%. Moreover, in series [12], the Activity came to 1.6%. Also, the Stability result in [6] was “Stable”. Besides, the Activity_index in series [7] is reported as 1; in [8] it was 1; in [10], 0.9; in series [11] it was 1.6; in series [13], 1; in series [14], 0.9.

As to `CCOC(=O)c1cnc(Br)s1`, the Activity in series [1] is 92.3%; in series [2], 90%; in [3], 66.4%; in series [4], 103%; in [5], 60.1%; in series [9] it was 10.2%. Also, the Activity in series [12] was determined as 14.9%. The Stability result in series [6] is reported as “Stable”. The Activity_index in series [7] is 1; in [8], 1; in [10], 0.9; in series [11], 1.1; in series [13] it was 1; in series [14] it was 0.9.
